# Experimental data: ChEMBL document CHEMBL1221232, “Synthesis and biological activity of 4''-O-acyl derivatives of 14- and 15-membered macrolides linked to omega-quinolone-carboxylic unit” (Bioorg Med Chem, 2010)
# Columns and labels:
# Staphylococcus aureus [1] = assay: Antibacterial activity against erythromycin-sensitive Staphylococcus aureus ATCC 13709 by broth microdilution method; type: functional
# Outline: (§1)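 MIC by CLSI broth microdilution. Inocula from agar-grown cultures: chocolate agar for H. influenzae, Columbia agar with 5% sheep blood for M. catarrhalis, Mueller-Hinton agar for S. aureus. Read as minimum inhibitory concentration in µg/mL.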
# Staphylococcus aureus [2] = assay: Antibacterial activity against efflux-mediated macrolide resistance Staphylococcus aureus PK1 by broth microdilution method; type: functional
# Outline: (§2)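 MIC by CLSI broth microdilution. Staphylococci were grown on Mueller-Hinton agar before testing. The MIC is the lowest concentration inhibiting growth.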
# Streptococcus pneumoniae [3] = assay: Antibacterial activity against efflux-mediated macrolide resistance Streptococcus pneumoniae Ci137 by broth microdilution method; type: functional
# Outline: (§3)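 MIC by CLSI broth microdilution, except that the streptococcal medium used 5% horse serum in place of lysed blood. Streptococcal inocula came from Columbia agar with 5% sheep blood. The MIC is the lowest concentration inhibiting growth.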
# Streptococcus pyogenes [4] = assay: Antibacterial activity against efflux-mediated macrolide resistance Streptococcus pyogenes 2 by broth microdilution method; type: functional; outline: as §3
# Staphylococcus aureus [5] = assay: Antibacterial activity against macrolide, licosamide and streptogramin inducible-resistance Staphylococcus aureus 90256 by broth microdilution method; type: functional; outline: as §2
# Streptococcus pneumoniae [6] = assay: Antibacterial activity against inducible resistance to macrolide and constitutive resistance to lincosamide Streptococcus pneumoniae 134 GR M by broth microdilution method; type: functional; outline: as §3
# Streptococcus pyogenes [7] = assay: Antibacterial activity against macrolide, licosamide and streptogramin inducible-resistance Streptococcus pyogenes 11 by broth microdilution method; type: functional; outline: as §3
# Streptococcus pneumoniae [8] = assay: Antibacterial activity against constitutive MLS-resistance Streptococcus pneumoniae 58 by broth microdilution method; type: functional; outline: as §3
# Streptococcus pyogenes [9] = assay: Antibacterial activity against constitutive MLS resistance Streptococcus pyogenes 166 GR-Micro by broth microdilution method; type: functional; outline: as §3
# Haemophilus influenzae = assay: Antibacterial activity against Haemophilus influenzae ATCC 49247 by broth microdilution method; type: functional; outline: as §1
# Moraxella catarrhalis = assay: Antibacterial activity against Moraxella catarrhalis ATCC 23246 by broth microdilution method; type: functional; outline: as §1
# Rattus norvegicus [10] = assay: Liver blood flow in Sprague-Dawley rat blood at 30 mg/kg, po and 5 mg/kg, iv; type: ADME, organism-based; conditions: in vivo
# Outline: (§4)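 Po/iv crossover study in male Sprague-Dawley rats. Target doses were 30 mg/kg po (fasted) and 5 mg/kg iv (fed). Compound was given as a solution in 1.0% DMSO and 20% (w/v) Encapsin, in saline for iv or water for po, pH 3.5–4.0. Blood was sampled at several timepoints up to 1800 min and hemolyzed 1:1 with water.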
# [11] = Volume of distribution at steady state in Sprague-Dawley rat blood at 30 mg/kg, po and 5 mg/kg, iv; type: ADME, organism-based; conditions: whole blood, read-out: Vdss; outline: as §4
# [12] = Oral bioavailability in Sprague-Dawley rat blood at 30 mg/kg; type: ADME, organism-based; conditions: whole blood; outline: as §4
# Rattus norvegicus [13] = assay: Clearance in Sprague-Dawley rat blood as % of liver blood flow at 30 mg/kg, po and 5 mg/kg, iv; type: ADME, organism-based; conditions: in vivo; outline: as §4
smiles,measurement,setting,value
CC[C@H]1OC(=O)[C@H](C)[C@@H](O[C@H]2C[C@@](C)(OC)[C@@H](OC(=O)CCOCCOCCCc3ccc4c(c3)c(=O)c(C(=O)O)cn4C3CC3)[C@H](C)O2)[C@H](C)[C@@H](O[C@@H]2O[C@H](C)C[C@H](N(C)C)[C@H]2O)[C@](C)(O)C[C@@H](C)CN(C)[C@H](C)[C@@H](O)[C@]1(C)O,MIC,Staphylococcus aureus [1],≤ 0.125 µg/mL
same,MIC,Staphylococcus aureus [2],≤ 0.125 µg/mL
same,MIC,Streptococcus pneumoniae [3],≤ 0.125 µg/mL
same,MIC,Streptococcus pyogenes [4],≤ 0.125 µg/mL
same,MIC,Staphylococcus aureus [5],≤ 0.125 µg/mL
same,MIC,Streptococcus pneumoniae [6],0.25 µg/mL
same,MIC,Streptococcus pyogenes [7],≤ 0.125 µg/mL
same,MIC,Streptococcus pneumoniae [8],≤ 0.125 µg/mL
same,MIC,Streptococcus pyogenes [9],0.5 µg/mL
same,MIC,Haemophilus influenzae,2 µg/mL
same,MIC50,Haemophilus influenzae,1 µg/mL
same,MIC90,Haemophilus influenzae,2 µg/mL
same,MIC,Moraxella catarrhalis,0.5 µg/mL
same,LBF,Rattus norvegicus [10],43%
same,Vd,[11],10.5 L/kg
same,bioavailability,[12],16%
CC[C@H]1OC(=O)[C@H](C)[C@@H](O[C@H]2C[C@@](C)(OC)[C@@H](O)[C@H](C)O2)[C@H](C)[C@@H](O[C@@H]2O[C@H](C)C[C@H](N(C)C)[C@H]2O)[C@](C)(O)C[C@@H](C)CN(C)[C@H](C)[C@@H](O)[C@]1(C)O [AZITHROMYCIN],MIC,Staphylococcus aureus [1],0.5 µg/mL
same,MIC,Staphylococcus aureus [2],> 64 µg/mL
same,MIC,Streptococcus pneumoniae [3],8 µg/mL
same,MIC,Streptococcus pyogenes [4],8 µg/mL
same,MIC,Staphylococcus aureus [5],> 64 µg/mL
same,MIC,Streptococcus pneumoniae [6],> 64 µg/mL
same,MIC,Streptococcus pyogenes [7],> 64 µg/mL
same,MIC,Streptococcus pneumoniae [8],> 64 µg/mL
same,MIC,Streptococcus pyogenes [9],> 64 µg/mL
same,MIC,Haemophilus influenzae,1 µg/mL
same,MIC50,Haemophilus influenzae,1 µg/mL
same,MIC90,Haemophilus influenzae,2 µg/mL
same,MIC,Moraxella catarrhalis,≤ 0.125 µg/mL
CC[C@H]1OC(=O)[C@H](C)[C@@H](O[C@@H]2O[C@@H](C)C[C@](C)(OC)[C@H]2OC(=O)CCOCCOCCCc2ccc3c(c2)c(=O)c(C(=O)O)cn3CC)[C@H](C)[C@@H](O[C@@H]2O[C@H](C)C[C@H](N(C)C)[C@H]2O)[C@](C)(O)C[C@@H](C)/C(=N\OCOCCOC)[C@H](C)[C@@H](O)[C@]1(C)O,MIC,Staphylococcus aureus [1],0.5 µg/mL
same,MIC,Staphylococcus aureus [2],1 µg/mL
same,MIC,Streptococcus pneumoniae [3],≤ 0.125 µg/mL
same,MIC,Streptococcus pyogenes [4],≤ 0.125 µg/mL
same,MIC,Staphylococcus aureus [5],8 µg/mL
same,MIC,Streptococcus pneumoniae [6],0.5 µg/mL
same,MIC,Streptococcus pyogenes [7],≤ 0.125 µg/mL
same,MIC,Streptococcus pneumoniae [8],1 µg/mL
same,MIC,Streptococcus pyogenes [9],1 µg/mL
same,MIC,Haemophilus influenzae,4 µg/mL
same,MIC,Moraxella catarrhalis,1 µg/mL
CCCn1cc(C(=O)O)c(=O)c2cc(CCCOCCOCCC(=O)O[C@H]3[C@H](C)O[C@@H](O[C@H]4[C@H](C)[C@@H](O[C@@H]5O[C@H](C)C[C@H](N(C)C)[C@H]5O)[C@](C)(O)C[C@@H](C)CN(C)[C@H](C)[C@@H](O)[C@](C)(O)[C@@H](CC)OC(=O)[C@@H]4C)C[C@@]3(C)OC)ccc21,MIC,Staphylococcus aureus [1],≤ 0.125 µg/mL
same,MIC,Staphylococcus aureus [2],≤ 0.125 µg/mL
same,MIC,Streptococcus pneumoniae [3],≤ 0.125 µg/mL
same,MIC,Streptococcus pyogenes [4],≤ 0.125 µg/mL
same,MIC,Staphylococcus aureus [5],≤ 0.125 µg/mL
same,MIC,Streptococcus pneumoniae [6],≤ 0.125 µg/mL
same,MIC,Streptococcus pyogenes [7],≤ 0.125 µg/mL
same,MIC,Streptococcus pneumoniae [8],≤ 0.125 µg/mL
same,MIC,Streptococcus pyogenes [9],0.25 µg/mL
same,MIC,Haemophilus influenzae,1 µg/mL
same,MIC50,Haemophilus influenzae,1 µg/mL
same,MIC90,Haemophilus influenzae,2 µg/mL
same,MIC,Moraxella catarrhalis,0.5 µg/mL
CC[C@H]1OC(=O)[C@H](C)[C@@H](O[C@@H]2O[C@@H](C)C[C@](C)(OC)[C@H]2OC(=O)CCOCCOCCCc2ccc3c(c2)c(=O)c(C(=O)O)cn3CC)[C@H](C)[C@@H](O[C@@H]2O[C@H](C)C[C@H](N(C)C)[C@H]2O)[C@](C)(OC)C[C@@H](C)C(=O)[C@H](C)[C@H]2NC(=O)O[C@@]21C,MIC,Staphylococcus aureus [1],≤ 0.125 µg/mL
same,MIC,Staphylococcus aureus [2],≤ 0.125 µg/mL
same,MIC,Streptococcus pneumoniae [3],≤ 0.125 µg/mL
same,MIC,Streptococcus pyogenes [4],≤ 0.125 µg/mL
same,MIC,Staphylococcus aureus [5],≤ 0.125 µg/mL
same,MIC,Streptococcus pneumoniae [6],≤ 0.125 µg/mL
same,MIC,Streptococcus pyogenes [7],≤ 0.125 µg/mL
same,MIC,Streptococcus pneumoniae [8],≤ 0.125 µg/mL
same,MIC,Streptococcus pyogenes [9],≤ 0.125 µg/mL
same,MIC,Haemophilus influenzae,1 µg/mL
same,MIC50,Haemophilus influenzae,2 µg/mL
same,MIC90,Haemophilus influenzae,4 µg/mL
same,MIC,Moraxella catarrhalis,1 µg/mL
CC[C@H]1OC(=O)[C@H](C)[C@@H](O[C@H]2C[C@@](C)(OC)[C@@H](OC(=O)CCOCCOCCCc3ccc4c(c3)c(=O)c(C(=O)O)cn4CC)[C@H](C)O2)[C@H](C)[C@@H](O[C@@H]2O[C@H](C)C[C@H](N(C)C)[C@H]2O)[C@](C)(O)C[C@@H](C)CN(C)[C@H](C)[C@@H](O)[C@]1(C)O,MIC,Staphylococcus aureus [1],≤ 0.125 µg/mL
same,MIC,Staphylococcus aureus [2],0.25 µg/mL
same,MIC,Streptococcus pneumoniae [3],≤ 0.125 µg/mL
same,MIC,Streptococcus pyogenes [4],≤ 0.125 µg/mL
same,MIC,Staphylococcus aureus [5],0.25 µg/mL
same,MIC,Streptococcus pneumoniae [6],0.25 µg/mL
same,MIC,Streptococcus pyogenes [7],≤ 0.125 µg/mL
same,MIC,Streptococcus pneumoniae [8],≤ 0.125 µg/mL
same,MIC,Streptococcus pyogenes [9],≤ 0.125 µg/mL
same,MIC,Haemophilus influenzae,1 µg/mL
same,MIC50,Haemophilus influenzae,1 µg/mL
same,MIC90,Haemophilus influenzae,2 µg/mL
same,MIC,Moraxella catarrhalis,≤ 0.125 µg/mL
same,Fraction of Liver Blood Flow,Rattus norvegicus [13],35%
same,Vd,[11],10.4 L/kg
same,bioavailability,[12],22%
CC[C@H]1OC(=O)[C@H](C)[C@@H](O[C@@H]2O[C@@H](C)C[C@](C)(OC)[C@H]2OC(=O)CCOCCOCCCc2ccc3c(c2)c(=O)c(C(=O)O)cn3CC)[C@H](C)[C@@H](O[C@@H]2O[C@H](C)C[C@H](N(C)C)[C@H]2O)[C@](C)(OC)C[C@@H](C)C(=O)[C@H](C)[C@H]2N(C)C(=O)O[C@]12C,MIC,Staphylococcus aureus [1],≤ 0.125 µg/mL
same,MIC,Staphylococcus aureus [2],0.5 µg/mL
same,MIC,Streptococcus pneumoniae [3],≤ 0.125 µg/mL
same,MIC,Streptococcus pyogenes [4],≤ 0.125 µg/mL
same,MIC,Staphylococcus aureus [5],0.25 µg/mL
same,MIC,Streptococcus pneumoniae [6],≤ 0.125 µg/mL
same,MIC,Streptococcus pyogenes [7],≤ 0.125 µg/mL
same,MIC,Streptococcus pneumoniae [8],≤ 0.125 µg/mL
same,MIC,Streptococcus pyogenes [9],≤ 0.125 µg/mL
same,MIC,Haemophilus influenzae,1 µg/mL
same,MIC,Moraxella catarrhalis,≤ 0.125 µg/mL
CC[C@H]1OC(=O)[C@H](C)C(=O)[C@H](C)[C@@H](O[C@@H]2O[C@H](C)C[C@H](N(C)C)[C@H]2O)[C@](C)(OC)C[C@@H](C)C(=O)[C@H](C)[C@H]2N(CCCCn3cnc(-c4cccnc4)c3)C(=O)O[C@]12C [TELITHROMYCIN],MIC,Staphylococcus aureus [1],≤ 0.125 µg/mL
same,MIC,Staphylococcus aureus [2],≤ 0.125 µg/mL
same,MIC,Streptococcus pneumoniae [3],0.25 µg/mL
same,MIC,Streptococcus pyogenes [4],0.5 µg/mL
same,MIC,Staphylococcus aureus [5],≤ 0.125 µg/mL
same,MIC,Streptococcus pneumoniae [6],0.25 µg/mL
same,MIC,Streptococcus pyogenes [7],≤ 0.125 µg/mL
same,MIC,Streptococcus pneumoniae [8],0.25 µg/mL
same,MIC,Streptococcus pyogenes [9],16 µg/mL
same,MIC,Haemophilus influenzae,2 µg/mL
same,MIC,Moraxella catarrhalis,≤ 0.125 µg/mL
